As usually defined, the MIC is the smallest concentration in the dilution series that meets the test's criterion for growth inhibition. Read a low MIC as a more susceptible organism.

Values after ≈ are worked out from the molar mass of the structure shown. A value given as a limit tells only on which side of the number the result lay.

One assay relates to Rhodotorula mucilaginosa. Put plainly: Antifungal activity against Rhodotorula mucilaginosa IFO 0001. In kind it is functional. In outline:
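Compounds dissolved in DMF; MIC by serial 2-fold agar dilution on Sabouraud dextrose agar, read after 48 h cultivation at 25 °C.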

The species named for the next assay is Bos taurus. Put plainly: Respiratory inhibition in bovine heart submitochondrial particles. In kind it is functional. An outline of the steps: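 Bovine heart submitochondrial particles prepared by the Matsuno-Yagi and Hatefi method; uncoupler-stimulated respiration with 10 mM succinate as substrate, oxygen consumption followed by oxygen electrode at 25 °C.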

Take `COc1ccnc(C(=O)N[C@H]2COC(=O)[C@H](Cc3ccccc3)[C@@H](OC(=O)C(C)C)[C@H](C)OC2=O)c1O`: the MIC in the assay with Rhodotorula mucilaginosa is < 0.1 µg/mL. The compound also gave a pI50 in the assay listed under Bos taurus of 6.
Taken in the same sequence, the figures for `CCCCCCOC(=O)CC[C@H](NC(=O)c1nccc(OC)c1O)C(=O)OCCCCCC` were 3.13 µg/mL (≈ 6.71 µM) and 6.
In the assay on Rhodotorula mucilaginosa, `CCCCCCCOC(=O)CC[C@H](NC(=O)c1nccc(OC)c1O)C(=O)OCCCCCCC` showed an MIC of 50 µg/mL (≈ 101 µM).
On to `CCCCCCOC(=O)C[C@H](NC(=O)c1ccc(OC)c(OC)c1O)C(=O)OCCCCCC`, for which the MIC with Rhodotorula mucilaginosa is > 100 µg/mL. The pI50 in the assay filed under Bos taurus amounted to 4.9.
In the assay with Rhodotorula mucilaginosa, `CCCCCCOC(=O)C[C@H](NC(=O)c1cc(O)c(OC)c(OC)c1O)C(=O)OCCCCCC` displayed an MIC of 100 µg/mL (≈ 201 µM). The compound also gave a pI50 in the assay listed under Bos taurus of 5.
On to `CCCCCCOC(=O)CC[C@H](NC(=O)c1cccc(NC=O)c1O)C(=O)OCCCCCC`, for which the MIC against Rhodotorula mucilaginosa was > 100 µg/mL. For the same compound, the pI50 in the assay listed under Bos taurus worked out at 7.1.
For the compound `CCCCCOC(=O)CC[C@H](NC(=O)c1nccc(OC)c1O)C(=O)OCCCCC`, inhibition of growth against Rhodotorula mucilaginosa (MIC) required 12.5 µg/mL (≈ 28.5 µM).
On to `CCCCCCOC(=O)CC[C@@H](NC(=O)c1nccc(OC)c1O)C(=O)OCCCCCC`, for which, in the assay with Rhodotorula mucilaginosa, 100 µg/mL (≈ 214 µM) was the least that counted as inhibitory (MIC).
On to `CCCCCCCCOC(=O)CC[C@H](NC(=O)c1nccc(OC)c1O)C(=O)OCCCCCCCC`, for which the MIC against Rhodotorula mucilaginosa is > 100 µg/mL. Moreover, in the assay listed under Bos taurus, the pI50 is 5.7.
As for `CCCCCCOC(=O)C[C@H](NC(=O)c1nccc(OC)c1O)C(=O)OCCCCCC`, in the assay with Rhodotorula mucilaginosa, 100 µg/mL (≈ 221 µM) was the least that counted as inhibitory (MIC).
Regarding `CCCC[C@H]1C(=O)O[C@H](C)[C@H](NC(=O)c2cccc(NC=O)c2O)C(=O)O[C@@H](C)[C@@H]1OC(=O)CC(C)C` [ANTIMYCIN A3], it took 0.39 µg/mL (≈ 0.749 µM) to inhibit growth against Rhodotorula mucilaginosa (MIC). In the assay listed under Bos taurus, this compound displayed a pI50 of 7.4.

The values are drawn from ChEMBL document CHEMBL1147806, “Structure-activity relationship studies on UK-2A, a novel antifungal antibiotic from Streptomyces sp. 517-02. Part 5: Roles of the 9-membered dilactone-ring moiety in respiratory inhibition” (2006).
